This is an account of results in ChEMBL document CHEMBL1131380, “Clarification of the binding mode of teleocidin and benzolactams to the Cys2 domain of protein kinase Cdelta by synthesis of hydrophobically modified, teleocidin-mimicking benzolactams and computational docking simulation” (J Med Chem, 1998).

The term EC50 denotes the concentration at which the effect is half-maximal. Low values mean a more potent agent, high ones a less potent agent. One may read the Ki as a dissociation constant, usually derived from enzyme kinetics or from competition with a known ligand.

In test [1] the test system is HL-60. Put plainly: Effective concentration against monocytes of HL-60 cells growth inhibition. The class given is functional, cell-based. The note with it: Homo sapiens. The method, boiled down:
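HL-60 cells grown in RPMI1640 with 5% FBS (not delipidized), penicillin G and streptomycin, at 37 °C in humidified 5% CO2. Compounds taken from 2 mM ethanol stocks, with final ethanol below 0.5%. Cells seeded at about 8 × 10⁴ cells/mL and counted after 4 days. EC50 for growth inhibition.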

In test [2] the target is Protein kinase C delta type (Homo sapiens, UniProt Q05655). The test can be described thus: Displacement of [3H]PDBu from recombinant Protein kinase C delta. The procedure, abridged:
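Competitive binding of [3H]PDBu (Kd 2.9 nM) to recombinant PKCδ. Ki derived from the IC50 of the binding curve. Number of repetitions given per compound.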
(In general: Displacement assays read how much labelled ligand stays bound in the presence of the test substance.)

For test [3], the system named is HL-60. Put plainly: Effective concentration against HL-60 cell differentiation. In kind it is functional, cell-based. Conditions: Homo sapiens.

Bounds are passed on as bounds.

Chain of Protein kinase C delta type (Q05655 whole entry): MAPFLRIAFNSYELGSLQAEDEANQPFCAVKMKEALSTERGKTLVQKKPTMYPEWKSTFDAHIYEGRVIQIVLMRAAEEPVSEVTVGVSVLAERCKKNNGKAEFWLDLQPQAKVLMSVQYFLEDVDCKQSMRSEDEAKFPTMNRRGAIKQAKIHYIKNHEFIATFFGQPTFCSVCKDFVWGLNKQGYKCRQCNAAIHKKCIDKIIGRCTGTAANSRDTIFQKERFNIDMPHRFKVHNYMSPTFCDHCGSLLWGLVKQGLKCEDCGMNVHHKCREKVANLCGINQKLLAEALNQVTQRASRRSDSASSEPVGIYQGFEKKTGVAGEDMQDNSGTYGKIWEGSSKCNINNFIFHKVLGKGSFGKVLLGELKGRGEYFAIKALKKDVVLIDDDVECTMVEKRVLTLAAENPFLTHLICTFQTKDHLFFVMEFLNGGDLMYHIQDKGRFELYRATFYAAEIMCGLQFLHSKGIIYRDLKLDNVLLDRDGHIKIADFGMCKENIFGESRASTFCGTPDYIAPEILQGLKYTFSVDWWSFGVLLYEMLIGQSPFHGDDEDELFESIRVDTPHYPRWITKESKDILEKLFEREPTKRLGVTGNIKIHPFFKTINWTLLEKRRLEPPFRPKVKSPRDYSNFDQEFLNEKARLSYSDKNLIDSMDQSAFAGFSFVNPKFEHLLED

For `CC(C)[C@H]1C(=O)N[C@H](CO)Cc2ccccc2N1C`, the EC50 with HL-60 [1] was over 1000 nM. The Ki in test [2] was found to be 1700 nM.
`CCCCCCCCCCc1ccc2c(c1)C[C@@H](CO)NC(=O)[C@H](C(C)C)N2C`: the inhibition constant (Ki) in test [2] was found to be 32 nM.
For `CC(C)[C@H]1C(=O)N[C@H](CO)Cc2cc3c(cc2N1C)C(C)(C)CCC3(C)C`, the Ki in test [2] was 5100 nM.
For `CC(C)[C@H]1C(=O)N[C@H](CO)Cc2c[nH]c3cccc(c23)N1C` [INDOLACTUM], in the test with HL-60 [1], the EC50 came to 5 nM. Further, in test [2], the Ki came out at 80 nM.
As to `CC(C)[C@H]1C(=O)N[C@H](CO)Cc2cc3c(cc2N1C)CCCC3(C)C`, the Ki in test [2] is 1700 nM. Besides, the EC50 with HL-60 [3] stood at 7000 nM.
Take `CCCCCCCCCCC1C(=O)N[C@H](CO)Cc2ccccc2N1C` (stereo partly drawn): the Ki in test [2] is 3 nM. Also, the 50% effective concentration (EC50) in the test on HL-60 [3] was found to be 200 nM.
As for `C=C[C@@]1(C)CC[C@](C)(C(C)C)c2cc3c4c(c[nH]c4c21)C[C@@H](CO)NC(=O)[C@H](C(C)C)N3C`, the EC50 with HL-60 [1] turned out to be 5 nM. For the same compound, the inhibition constant Ki in test [2] is 0.32 nM.
With `CCCCCCCCCCc1ccc2c(c1)N(C)[C@@H](C(C)C)C(=O)N[C@H](CO)C2`, the Ki in test [2] came to 5.9 nM.
Turning to `CC(C)[C@H]1C(=O)N[C@H](CO)Cc2cc3c(cc2N1C)C1(CCC3)CCC(C)(C)CC1`, in test [2], the inhibitory constant (Ki) amounted to 14 nM. The same compound gave a concentration for a half-maximal effect (EC50) with HL-60 [3] of 20 nM.
Regarding `CC(C)[C@H]1C(=O)N[C@H](CO)Cc2cc3c(cc2N1C)C(C)(C)CCC3`, in test [2], the Ki is 65 nM.
In the case of `CC(C)[C@H]1C(=O)N[C@H](CO)Cc2cc3c(cc2N1C)C1(CCCCC1)CCC3`, the inhibition constant Ki in test [2] stood at 19 nM. In addition, the concentration giving a half-maximal response (EC50) with HL-60 [3] came to 70 nM.
